Reference: PMC9536290 (Clinical Infectious Diseases: An Official Publication of …, 2022)

Columns and labels:
[1] = Phase IIa monotherapy study: safety and tolerability; type: in vivo, HIV-1–positive, treatment-naive adults; conditions: for Drug-related AEs: Abdominal pain / Drug-related AEs: Any event / Drug-related AEs: Chromaturia / Drug-related AEs: Diarrhea / Drug-related AEs: Epistaxis / Drug-related AEs: Fatigue / Drug-related AEs: Headache / Drug-related AEs: Maculopapular rash / Drug-related AEs: Nausea / Drug-related AEs: Pruritus / Drug-related AEs: Vomiting / Total AEs: Abdominal pain / Total AEs: Any event / Total AEs: Diarrhea / Total AEs: Headache / Total AEs: Lymphadenopathy / Total AEs: Nasopharyngitis / Total AEs: Oropharyngeal pain / Total AEs: Vomiting / Serious AEs: Anal abscess / Serious AEs: Congestive cardiomyopathy: n = 6; for Serious AEs: Anal abscess / Serious AEs: Congestive cardiomyopathy: considered not related to the study drug
How it was run: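 Adults were ART-naive, aged 18–65 years, with HIV-1 RNA ≥5000 copies/mL and CD4+ ≥350 cells/mm3. They received placebo or oral once-daily doses after a moderate-fat meal: 10 or 200 mg for 10 days (part 1), or 40–140 mg for 7 days (part 2). Safety was monitored through adverse events, clinical laboratory tests, electrocardiograms and vital signs.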

[2] = tested on: triple-mutant polymorph (R361K/V362I/L363M); conditions: cited from earlier work
[3] = observed in other studies; cited from earlier work
[4] = tested on: HIV-1 with A364V mutation; assay: Phenotypic resistance of participant virus with A364V; type: cell-based; conditions: virus of 1 participant (200 mg) with full conversion to A364V
[5] = 10 mg once daily, part 1 (10 days)
[6] = 40 mg once daily, part 2 (7 days)
[7] = 80 mg once daily, part 2 (7 days)
[8] = 140 mg once daily, part 2 (7 days)
[9] = 200 mg once daily, part 1 (10 days)
[10] = all doses combined, % of 34 participants

C=C(C)[C@@H]1CC[C@]2(NCCN3CCS(=O)(=O)CC3)CC[C@]3(C)[C@H](CC[C@@H]4[C@@]5(C)CC=C(C6=CC[C@@](CF)(C(=O)O)CC6)C(C)(C)[C@@H]5CC[C@]43C)[C@@H]12 [GSK’254]
Drug-related AEs: Abdominal pain [1, 5]: 0 n (%) | Drug-related AEs: Any event [1, 5]: 2 (33) n (%) | Drug-related AEs: Chromaturia [1, 5]: 1 (17) n (%) | Drug-related AEs: Diarrhea [1, 5]: 1 (17) n (%) | Drug-related AEs: Epistaxis [1, 5]: 0 n (%) | Drug-related AEs: Fatigue [1, 5]: 0 n (%) | Drug-related AEs: Headache [1, 5]: 0 n (%) | Drug-related AEs: Maculopapular rash [1, 5]: 0 n (%) | Drug-related AEs: Nausea [1, 5]: 1 (17) n (%) | Drug-related AEs: Pruritus [1, 5]: 0 n (%) | Drug-related AEs: Vomiting [1, 5]: 1 (17) n (%) | Total AEs: Abdominal pain [1, 5]: 0 n (%) | Total AEs: Any event [1, 5]: 3 (50) n (%) | Total AEs: Diarrhea [1, 5]: 1 (17) n (%) | Total AEs: Headache [1, 5]: 0 n (%) | Total AEs: Lymphadenopathy [1, 5]: 1 (17) n (%) | Total AEs: Nasopharyngitis [1, 5]: 0 n (%) | Total AEs: Oropharyngeal pain [1, 5]: 0 n (%) | Total AEs: Vomiting [1, 5]: 1 (17) n (%) | Drug-related AEs: Abdominal pain [1, 6]: 0 n (%) | Drug-related AEs: Any event [1, 6]: 2 (33) n (%) | Drug-related AEs: Chromaturia [1, 6]: 0 n (%) | Drug-related AEs: Diarrhea [1, 6]: 1 (17) n (%) | Drug-related AEs: Epistaxis [1, 6]: 1 (17) n (%) | Drug-related AEs: Fatigue [1, 6]: 1 (17) n (%) | Drug-related AEs: Headache [1, 6]: 0 n (%) | Drug-related AEs: Maculopapular rash [1, 6]: 0 n (%) | Drug-related AEs: Nausea [1, 6]: 0 n (%) | Drug-related AEs: Pruritus [1, 6]: 0 n (%) | Drug-related AEs: Vomiting [1, 6]: 0 n (%) | Total AEs: Abdominal pain [1, 6]: 0 n (%) | Total AEs: Any event [1, 6]: 5 (83) n (%) | Total AEs: Diarrhea [1, 6]: 1 (17) n (%) | Total AEs: Headache [1, 6]: 1 (17) n (%) | Total AEs: Lymphadenopathy [1, 6]: 0 n (%) | Total AEs: Nasopharyngitis [1, 6]: 0 n (%) | Total AEs: Oropharyngeal pain [1, 6]: 0 n (%) | Total AEs: Vomiting [1, 6]: 0 n (%) | Drug-related AEs: Abdominal pain [1, 7]: 2 (33) n (%) | Drug-related AEs: Any event [1, 7]: 2 (33) n (%) | Drug-related AEs: Chromaturia [1, 7]: 0 n (%) | Drug-related AEs: Diarrhea [1, 7]: 0 n (%) | Drug-related AEs: Epistaxis [1, 7]: 0 n (%) | Drug-related AEs: Fatigue [1, 7]: 0 n (%) | Drug-related AEs: Headache [1, 7]: 0 n (%) | Drug-related AEs: Maculopapular rash [1, 7]: 0 n (%) | Drug-related AEs: Nausea [1, 7]: 0 n (%) | Drug-related AEs: Pruritus [1, 7]: 0 n (%) | Drug-related AEs: Vomiting [1, 7]: 0 n (%) | Total AEs: Abdominal pain [1, 7]: 2 (33) n (%) | Total AEs: Any event [1, 7]: 4 (67) n (%) | Total AEs: Diarrhea [1, 7]: 0 n (%) | Total AEs: Headache [1, 7]: 0 n (%) | Total AEs: Lymphadenopathy [1, 7]: 0 n (%) | Total AEs: Nasopharyngitis [1, 7]: 0 n (%) | Total AEs: Oropharyngeal pain [1, 7]: 0 n (%) | Total AEs: Vomiting [1, 7]: 0 n (%) | Drug-related AEs: Abdominal pain [1, 8]: 0 n (%) | Drug-related AEs: Any event [1, 8]: 1 (17) n (%) | Drug-related AEs: Chromaturia [1, 8]: 0 n (%) | Drug-related AEs: Diarrhea [1, 8]: 0 n (%) | Drug-related AEs: Epistaxis [1, 8]: 0 n (%) | Drug-related AEs: Fatigue [1, 8]: 0 n (%) | Drug-related AEs: Headache [1, 8]: 0 n (%) | Drug-related AEs: Maculopapular rash [1, 8]: 1 (17) n (%) | Drug-related AEs: Nausea [1, 8]: 0 n (%) | Drug-related AEs: Pruritus [1, 8]: 1 (17) n (%) | Drug-related AEs: Vomiting [1, 8]: 0 n (%) | Total AEs: Abdominal pain [1, 8]: 0 n (%) | Total AEs: Any event [1, 8]: 5 (83) n (%) | Total AEs: Diarrhea [1, 8]: 0 n (%) | Total AEs: Headache [1, 8]: 1 (17) n (%) | Total AEs: Lymphadenopathy [1, 8]: 0 n (%) | Total AEs: Nasopharyngitis [1, 8]: 0 n (%) | Total AEs: Oropharyngeal pain [1, 8]: 1 (17) n (%) | Total AEs: Vomiting [1, 8]: 0 n (%) | Serious AEs: Anal abscess [1, 8]: 1 (17) n (%) | Serious AEs: Congestive cardiomyopathy [1, 8]: 0 n (%) | Drug-related AEs: Abdominal pain [1, 9]: 0 n (%) | Drug-related AEs: Any event [1, 9]: 2 (33) n (%) | Drug-related AEs: Chromaturia [1, 9]: 0 n (%) | Drug-related AEs: Diarrhea [1, 9]: 1 (17) n (%) | Drug-related AEs: Epistaxis [1, 9]: 0 n (%) | Drug-related AEs: Fatigue [1, 9]: 0 n (%) | Drug-related AEs: Headache [1, 9]: 1 (17) n (%) | Drug-related AEs: Maculopapular rash [1, 9]: 0 n (%) | Drug-related AEs: Nausea [1, 9]: 0 n (%) | Drug-related AEs: Pruritus [1, 9]: 0 n (%) | Drug-related AEs: Vomiting [1, 9]: 1 (17) n (%) | Total AEs: Abdominal pain [1, 9]: 0 n (%) | Total AEs: Any event [1, 9]: 5 (83) n (%) | Total AEs: Diarrhea [1, 9]: 1 (17) n (%) | Total AEs: Headache [1, 9]: 2 (33) n (%) | Total AEs: Lymphadenopathy [1, 9]: 1 (17) n (%) | Total AEs: Nasopharyngitis [1, 9]: 2 (33) n (%) | Total AEs: Oropharyngeal pain [1, 9]: 2 (33) n (%) | Total AEs: Vomiting [1, 9]: 1 (17) n (%) | Serious AEs: Anal abscess [1, 9]: 0 n (%) | Serious AEs: Congestive cardiomyopathy [1, 9]: 0 n (%) | Trends in laboratory values, electrocardiograms, or vital signs ([1]; across treatment groups in parts 1 or 2): No clinically significant trends | AEs leading to treatment discontinuation ([1]; all doses): No AEs led to treatment discontinuation | Deaths ([1]; all doses): no deaths were reported | Number of drug-related AEs overall ([1]; all doses combined): Fourteen | Participants reporting abdominal pain overall ([1]; all doses combined): 2 n | Participants reporting diarrhea overall ([1]; all doses combined): 3 n | Participants reporting headache overall ([1]; all doses combined): 4 n | Participants reporting oropharyngeal pain overall ([1]; all doses combined): 3 n | Participants reporting vomiting overall ([1]; all doses combined): 2 n | Participants reporting drug-related AEs overall [1, 10]: 9 (26%) n (%) | Participants with gastrointestinal AEs overall [1, 10]: 7 (21%) n (%) | Participants reporting AEs overall ([1]; all doses, % of 34 participants incl. placebo (n = 4), all had received GSK’254): 22 (65%) n (%) | Intensity of AEs and SAEs ([1]; all doses, except 1 participant with 2 grade 3 non-drug-related AEs): mild-to-moderate | EC90 ([2]; read-out: 3× protein-binding adjusted 90% effective concentration (3× PBA EC90)): 150 nM | EC50 ([2]; read-out: Half maximal effective concentration (EC50)): 3 nM | 3× protein-binding adjusted 90% effective concentration (3× PBA EC90) ([2]; target trough concentration): 0.11 µg/mL | Terminal phase half-life [3]: ~ 24 hours | Fold change in half maximal inhibitory concentration (phenotypic resistance) [4]: 132 fold
